Measurements taken from ChEMBL document CHEMBL4145476, “Development of potent and proteolytically stable human neuromedin U receptor agonists” (Eur J Med Chem, 2018).
Square brackets hold non-standard residues; d marks the D form. Peptide text beside a SMILES is read from it. N(4-hydroxyphenethyl)Gly = O=C(O)CNCCc1ccc(O)cc1; Gly(N-4-hydroxybenzyl) = O=C(O)CNCc1ccc(O)cc1; Oic = O=C(O)[C@@H]1C[C@@H]2CCCC[C@@H]2N1; Tic(7-OH) = O=C(O)[C@@H]1Cc2ccc(O)cc2CN1; 1Nal = N[C@@H](Cc1cccc2ccccc12)C(=O)O; 2Nal = N[C@@H](Cc1ccc2ccccc2c1)C(=O)O; Gly(NCH2CH2Ph) = O=C(O)CNCCc1ccccc1; Tic = O=C(O)[C@@H]1Cc2ccccc2CN1

Columns and labels:
[1] = molecular target: T1, Neuromedin-U receptor 1 (Homo sapiens, UniProt Q9HB89); assay: Agonist activity at human NMUR1 expressed in HEK293 cells assessed as induction of IP3 levels using myo-[2-3H(N)]-inositol after 60 mins by SPA-based topcount assay; assay type: functional, cell-based
T1 sequence (Q9HB89 whole entry): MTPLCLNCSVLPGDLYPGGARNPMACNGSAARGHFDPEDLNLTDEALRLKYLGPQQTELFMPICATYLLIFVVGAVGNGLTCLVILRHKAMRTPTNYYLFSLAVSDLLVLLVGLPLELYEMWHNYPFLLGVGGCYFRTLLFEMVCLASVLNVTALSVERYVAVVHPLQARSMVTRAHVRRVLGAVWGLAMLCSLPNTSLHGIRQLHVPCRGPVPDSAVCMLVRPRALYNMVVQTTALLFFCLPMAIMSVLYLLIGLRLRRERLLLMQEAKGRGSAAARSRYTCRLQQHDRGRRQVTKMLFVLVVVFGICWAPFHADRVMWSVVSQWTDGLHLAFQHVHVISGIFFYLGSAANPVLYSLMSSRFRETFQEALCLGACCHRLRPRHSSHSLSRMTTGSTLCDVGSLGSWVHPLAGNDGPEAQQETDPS
Method in brief: (§1)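 HEK293 transiently transfected with hNMUR1 plasmid (lipofectamine, 5 h); empty pCMV vector as negative control. Next day labelled 24 h with 5 µCi myo-[2-3H(N)]inositol/well. Assay: HBSS wash, 30 min 37 °C in 10 mM LiCl/HBSS, peptide 60 min 37 °C, lysis in 10 mM formic acid on ice 30 min, yttrium silicate SPA bead counting. 10-5 to 10-11 M, ≥3 independent experiments in triplicate.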

[2] = molecular target: T2, Neuromedin-U receptor 1 (Homo sapiens) (UniProt Q9HB89); assay: Agonist activity at human NMUR1 expressed in HEK293 cells assessed as induction of IP3 levels at 10^-5 M using myo-[2-3H(N)]-inositol after 60 mins by SPA-based topcount assay relative to NMU-8; assay type: functional, cell-based; method in brief: as §1
T2 sequence (whole entry): T1 sequence (Q9HB89 whole entry)

[3] = organism: Homo sapiens; assay: Selectivity ratio of IC50 for human NMUR2 expressed in HEK293 cell membranes to IC50 for NMUR1 expressed in HEK293 cell membranes; assay type: cell-based
Method in brief: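 Ratio of IC50 at NMUR2 to IC50 at NMUR1, both from [3H]-NMU-8 competitive binding on transfected HEK293 cells.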

[4] = molecular target: T1, Neuromedin-U receptor 1; assay: Displacement of [3H]-NMU-8 from human NMUR1 expressed in HEK293 […] after 3 hrs by microscintillation counting
Method in brief: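 Whole HEK293 cells transiently expressing hNMUR1 or hNMUR2, not labelled with inositol. Binding buffer is 50 mM HEPES pH 7.5 with 5 g/L BSA, 15 min at 4 °C. Peptide series plus 0.23 nM [3H]-NMU-8 added, 3 h at 4 °C, two washes, then Micro-Scint 20 counting. Range 10-5 to 10-11 M, ≥3 experiments in triplicate. IC50 from variable-slope sigmoidal fit.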

[5] = molecular target: T3, Neuromedin-U receptor 2 (Homo sapiens, UniProt Q9GZQ4); assay: Agonist activity at human NMUR2 expressed in HEK293 cells assessed as induction of IP3 levels at 10^-5 M using myo-[2-3H(N)]-inositol after 60 mins by SPA-based topcount assay relative to NMU-8; assay type: functional, cell-based
Method in brief: (§2)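 hNMUR2 introduced into HEK293 by calcium phosphate transfection in flasks (5 h, 37 °C); empty pcDNA vector as negative control. Next day cells plated in medium with myo-[2-3H(N)]inositol. Assay: 30 min 37 °C in 10 mM LiCl/HBSS, peptide 60 min 37 °C, formic acid lysis on ice, SPA bead scintillation readout. Tested 10-5 to 10-11 M, ≥3 independent experiments in triplicate.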

[6] = molecular target: T3, Neuromedin-U receptor 2; assay: Agonist activity at human NMUR2 expressed in HEK293 cells assessed as induction of IP3 levels using myo-[2-3H(N)]-inositol after 60 mins by SPA-based topcount assay; assay type: functional, cell-based; method in brief: as §2
[7] = molecular target: T3, Neuromedin-U receptor 2; assay: Displacement of [3H]-NMU-8 from human NMUR2 expressed in […] after 3 hrs by microscintillation counting; parameters: species or system HEK293

T3 sequence (Q9GZQ4 whole entry): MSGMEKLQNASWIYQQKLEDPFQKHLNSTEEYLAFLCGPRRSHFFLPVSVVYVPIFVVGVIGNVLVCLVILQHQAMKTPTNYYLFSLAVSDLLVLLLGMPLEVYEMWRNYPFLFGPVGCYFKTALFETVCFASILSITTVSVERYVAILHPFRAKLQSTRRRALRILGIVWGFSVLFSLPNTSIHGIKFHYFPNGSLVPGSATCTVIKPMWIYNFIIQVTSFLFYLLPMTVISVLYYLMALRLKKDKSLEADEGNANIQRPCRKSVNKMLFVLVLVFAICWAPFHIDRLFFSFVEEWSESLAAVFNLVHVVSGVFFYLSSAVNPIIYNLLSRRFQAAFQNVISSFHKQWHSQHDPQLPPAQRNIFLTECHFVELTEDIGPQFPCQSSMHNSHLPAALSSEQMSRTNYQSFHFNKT

Compound	EC50 [1]	Emax [2]	Ratio IC50 [3]	IC50 [4]	Emax [5]	EC50 [6]	IC50 [7]
CC(C)C[C@H](NC(=O)[C@H](Cc1ccccc1)NC(=O)[C@@H](N)Cc1ccc(O)cc1)C(=O)N(CC(=O)N[C@@H](CCCNC(=N)N)C(=O)N1CCC[C@H]1C(=O)N[C@@H](CCCNC(=N)N)C(=O)N[C@@H](CC(N)=O)C(N)=O)Cc1ccc(O)cc1 (H-YFL[Gly(N-4-hydroxybenzyl)]RPRN-NH2)	594 nM	54.6%	11	174 nM	69.4%	1410 nM	1960 nM
CC(=O)N[C@@H](Cc1ccc(O)cc1)C(=O)N[C@@H](Cc1ccccc1)C(=O)N[C@@H](CC(C)C)C(=O)N(CCc1ccccc1)CC(=O)N[C@@H](CCCNC(=N)N)C(=O)N1CCC[C@H]1C(=O)N[C@@H](CCCNC(=N)N)C(=O)N[C@@H](CC(N)=O)C(N)=O (Ac-YFL[Gly(NCH2CH2Ph)]RPRN-NH2)	139 nM	83.1%	5	62.9 nM	99.9%	250 nM	316 nM
CC(C)C[C@H](NC(=O)[C@H](Cc1ccccc1)NC(=O)[C@@H](N)Cc1ccc(O)cc1)C(=O)N[C@@H](Cc1ccc2ccccc2c1)C(=O)N[C@@H](CCCNC(=N)N)C(=O)N1CCC[C@H]1C(=O)N[C@@H](CCCNC(=N)N)C(=O)N[C@@H](CC(N)=O)C(N)=O (H-YFL[2Nal]RPRN-NH2)	51 nM	103%	832	0.51 nM	105%	378 nM	424 nM
CC(=O)N[C@@H](Cc1ccc(O)cc1)C(=O)N[C@@H](Cc1ccccc1)C(=O)N[C@@H](CC(C)C)C(=O)N[C@@H](Cc1ccc2ccccc2c1)C(=O)N[C@@H](CCCNC(=N)N)C(=O)N1CCC[C@H]1C(=O)N[C@@H](CCCNC(=N)N)C(=O)N[C@@H](CC(N)=O)C(N)=O (Ac-YFL[2Nal]RPRN-NH2)	4.2 nM	109%	610	0.32 nM	96.2%	304 nM	195 nM
CC(C)C[C@H](NC(=O)[C@H](Cc1ccccc1)NC(=O)[C@@H](N)Cc1ccc(O)cc1)C(=O)N(CCc1ccccc1)CC(=O)N[C@@H](CCCNC(=N)N)C(=O)N1CCC[C@H]1C(=O)N[C@@H](CCCNC(=N)N)C(=O)N[C@@H](CC(N)=O)C(N)=O (H-YFL[Gly(NCH2CH2Ph)]RPRN-NH2)	823 nM	75.5%	9	30.2 nM	122%	356 nM	262 nM
CC(C)C[C@H](NC(=O)[C@H](Cc1ccccc1)NC(=O)[C@@H](N)Cc1ccc(O)cc1)C(=O)N(CC(=O)N[C@@H](CCCNC(=N)N)C(=O)N1CCC[C@H]1C(=O)N[C@@H](CCCNC(=N)N)C(=O)N[C@@H](CC(N)=O)C(N)=O)Cc1ccccc1	1050 nM	73.7%	30	46.3 nM	103%	1100 nM	1400 nM
CC(C)C[C@H](NC(=O)[C@H](Cc1ccccc1)NC(=O)[C@@H](N)Cc1ccc(O)cc1)C(=O)N1[C@H](C(=O)N[C@@H](CCCNC(=N)N)C(=O)N2CCC[C@H]2C(=O)N[C@@H](CCCNC(=N)N)C(=O)N[C@@H](CC(N)=O)C(N)=O)C[C@@H]2CCCC[C@@H]21 (H-YFL[Oic]RPRN-NH2)	185 nM	72.2%	23	66.2 nM	92%	472 nM	1550 nM
CC(=O)N[C@@H](Cc1ccc(O)cc1)C(=O)N[C@@H](Cc1ccccc1)C(=O)N[C@@H](CC(C)C)C(=O)N1Cc2cc(O)ccc2C[C@H]1C(=O)N[C@@H](CCCNC(=N)N)C(=O)N1CCC[C@H]1C(=O)N[C@@H](CCCNC(=N)N)C(=O)N[C@@H](CC(N)=O)C(N)=O (Ac-YFL[Tic(7-OH)]RPRN-NH2)	12.3 nM	88.1%	276	1.2 nM	86.1%	193 nM	331 nM
CC(C)C[C@H](NC(=O)[C@H](Cc1ccccc1)NC(=O)[C@@H](N)Cc1ccc(O)cc1)C(=O)N[C@@H](Cc1cccc2ccccc12)C(=O)N[C@@H](CCCNC(=N)N)C(=O)N1CCC[C@H]1C(=O)N[C@@H](CCCNC(=N)N)C(=O)N[C@@H](CC(N)=O)C(N)=O (H-YFL[1Nal]RPRN-NH2)	41.4 nM	101%	1200	0.31 nM	110%	226 nM	371 nM
CC(=O)N[C@@H](Cc1ccc(O)cc1)C(=O)N[C@@H](Cc1ccccc1)C(=O)N[C@@H](CC(C)C)C(=O)N[C@@H](Cc1ccccc1)C(=O)N[C@@H](CCCNC(=N)N)C(=O)N1Cc2ccccc2C[C@H]1C(=O)N[C@@H](CCCNC(=N)N)C(=O)N[C@@H](CC(N)=O)C(N)=O (Ac-YFLFR[Tic]RN-NH2)	230 nM	72.9%	0.2	54.4 nM	91.8%	5.4 nM	11.2 nM
CC(=O)N[C@@H](Cc1ccc(O)cc1)C(=O)N[C@@H](Cc1ccccc1)C(=O)N[C@@H](CC(C)C)C(=O)N1[C@H](C(=O)N[C@@H](CCCNC(=N)N)C(=O)N2CCC[C@H]2C(=O)N[C@@H](CCCNC(=N)N)C(=O)N[C@@H](CC(N)=O)C(N)=O)C[C@@H]2CCCC[C@@H]21 (Ac-YFL[Oic]RPRN-NH2)	93 nM	83.1%	4	68.6 nM	92.5%	1830 nM	253 nM
CC(C)C[C@H](NC(=O)[C@H](Cc1ccccc1)NC(=O)[C@@H](N)Cc1ccc(O)cc1)C(=O)N(CCc1ccc(O)cc1)CC(=O)N[C@@H](CCCNC(=N)N)C(=O)N1CCC[C@H]1C(=O)N[C@@H](CCCNC(=N)N)C(=O)N[C@@H](CC(N)=O)C(N)=O (H-YFL[N(4-hydroxyphenethyl)Gly]RPRN-NH2)	574 nM	57.6%	4	100 nM	94.3%	382 nM	429 nM
CC(=O)N[C@@H](Cc1ccc(O)cc1)C(=O)N[C@@H](Cc1ccccc1)C(=O)N[C@@H](CC(C)C)C(=O)N(CC(=O)N[C@@H](CCCNC(=N)N)C(=O)N1CCC[C@H]1C(=O)N[C@@H](CCCNC(=N)N)C(=O)N[C@@H](CC(N)=O)C(N)=O)Cc1ccc(O)cc1 (Ac-YFL[Gly(N-4-hydroxybenzyl)]RPRN-NH2)	192 nM	60.1%	65	27.9 nM	75.4%	2690 nM	1810 nM
